Bioassay records: PubChem, several laboratories
LANA-H2A inh – blocks KSHV LANA binding to histone H2A/H2B. cell-free LANA-H2A/H2B peptide, fluorescence polarization. inhibition, % (no concentration beside the values). Q9QR71. 320,000 tested, 0.6% active; in the data active means inhibition mostly above about 10%, no sharp cut-off; inactive means mostly below about 6.7%
Arrestin-AP2 inh – inhibitors of human beta-arrestin and AP2 interaction | FITC-arrestin peptide / GST-AP2 beads, flow cytometry; AP2 beta2 appendage carries R879A mutation | AID 504490 | 340,000 tested, 0.31% active | inhibition, % at 10 µM;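 active means inhibition above a set limit, near 3 SD of compounds lacking own fluorescence, cut at about 54% in these data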;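 further: plate controls were DMSO wells for no effect and 5 µM unlabelled arrestin peptide for full effect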
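Material – AP2 appendage R879A on GSH beads · Buffer or medium – PBS with 0.05% Tween 20 and 0.1% BSA · Probe or stimulus – fluorescein-tagged arrestin peptide at 50 nM final · Incubation – compound with beads 12 min RT, then probe 1 h RT · Detection – high-throughput flow cytometry of beads, ex 488, em 535 nm · Evaluation – percent response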
HDAC3 inhib – blocks human histone deacetylase 3; O15379; recombinant HDAC3, fluorogenic peptide/trypsin coupled, fluorescence; inhibition, % at 8.3 µM; 320,000 tested, 0.15% active; AID 2718; in the data active means inhibition above about 26%, passing the limit was not always enough; inconclusive means no clear call, values can overlap the other calls
DSG3 Ab inh – inhibitors of pemphigus antibody binding to human desmoglein-3. binding (percent of control), % at 10 µM. AID 588358. DSG3-coupled beads, scFv-anti-DSG3-GFP binding, flow cytometry; active compounds read low. 310,000 tested, 0.48% active;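 active means binding more than 3 SD below its plate's average and above zero; inconclusive means below that plate limit but binding exactly zero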;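 further: hits lower antibody fragment binding to DSG3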
T cell modulator – T cell immune modulation candidate; 2C CD8+ T cell-vesicle binding, flow cytometry; active compounds read low; response (vesicle binding), % at 7 µM; 330,000 tested, 0.068% active; AID 2052;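 active means response, share of CD8 T cells binding vesicles, and their 90th percentile fluorescence all below set limits, cut at about 80% in these data, passing the limit was not always enough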;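 further: values below 100% mean blocked vesicle binding to the CD8+ T cells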
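material = purified 2C TCR transgenic mouse naive CD8+ T cells | controls = Unloaded micro-vesicles (low), QL9 vesicles with 0.7% DMSO (high) | detection = cytometric PE anti-B7-1 and Alexa647 anti-CD8 signals after 1% paraformaldehyde fixation | incubation = binding step 1.5 h, 37 °C, antibody labelling 20 min, ice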
Numbers without * were called inactive; i = inactive; ? = inconclusive; . = no result given; + = active, no number. Most compounds without a hit are left out; they make up all but 1.5% or so of the library.

SMILES | LANA-H2A inh | Arrestin-AP2 inh | HDAC3 inhib | DSG3 Ab inh | T cell modulator
COc1ccccc1NC(=O)c1ccc(-n2ccnc2)c([N+](=O)[O-])c1 | -3.9 | 13.6 | 1.6 | 65.9* | 247.5
Cc1ccc(/C=C2/SC(=S)N(CCC(=O)N3CCN(C)CC3)C2=O)cc1 | 0.5 | -2.9 | 2.2 | 116.8 | 268.3
Cc1ccc2c(n1)sc1c(-c3ccc(Br)cc3)c(C#N)c(N)nc12 | -1.3 | -0.6 | 0.7 | 74.3* | 223.7
CC(C)C(=O)NCCc1nc(-c2ccccc2Cl)no1 | -2.2 | -0.6 | -5.4 | 111.6 | 686.2
CC1(C)CC(NC(=O)C(c2ccccc2)c2ccccc2)CC(C)(C)N1 | 7.6 | -19.1 | 3.2 | 138.1 | 312.3
CC(=O)c1ccccc1NC(=O)COC(=O)CN1C(=O)C2CCCCC2C1=O (stereo not drawn) | -5.4 | -1.0 | 3.6 | 102.5 | 999.4
O=C(CNC(=O)C(c1ccccc1)c1ccccc1)N/N=C\c1cccc(O)c1 | 93.6* | -9.4 | -9.0 | 100.0 | 155.5
CC1(C)Cc2nc3sc4c(=O)[nH]cnc4c3cc2CS1 | -3.4 | -1.8 | 5.4 | 79.5* | 198.6
O=c1c([N+](=O)[O-])c[nH]c2ccccc12 | 15.3* | 4.6 | -0.6 | 97.4 | 206.6
CC1CCCC(C)N1CCNC(=O)CCc1nnc2n(Cc3ccccc3)c(=O)c3ccccc3n12 (stereo not drawn) | 0.8 | 0.1 | -6.3 | 114.8 | 0.0*
Cc1ccccc1C1CC(c2ccc(F)cc2)Nc2nc(N)nn21 (stereo not drawn) | 2.5 | -10.1 | -0.9 | 112.2 | 170.6
O=C(NCCCCc1ccccc1)Nc1cccc(F)c1 | 4.6 | 4.7 | 1.4 | 110.8 | 277.6
CCOC(=O)c1sc(Nc2nc3c(F)cccc3s2)cc1C | -2.0 | 4.3 | -2.1 | 78.1* | 140.4
Cc1ccc2cc(C#N)c(NCCNC(=O)C3CCC3)nc2c1C | 53.1* | 3.9 | -46.5 | 100.2 | i
COc1ccc(N2CCN(S(=O)(=O)CCNC(=O)COc3cccc(OC)c3)CC2)cc1 | -7.0 | -5.2 | -0.1 | 53.5* | 439.5
CN1CCN(C(c2ccccc2)c2ccccc2)CC1 | 0.1 | -3.5 | 7.1 | 80.1 | 165.2
CCNc1nc(NCC)nc(N/N=C/c2ccc(N(C)C)cc2)n1 | 64.9* | 6.9 | -4.0 | 102.5 | 203.4
O=C(CN1C(=O)NC2(CCCCC2)C1=O)NCCc1ccccc1 | 2.7 | 31.4 | -1.4 | 98.1 | 607.4
COc1ccc(N2CC(O)=C(c3nc(-c4ccccc4)cs3)C2=N)cc1 | -1.7 | 3.4 | . | 43.0* | 372.9
COC(=O)C(/C=N/OCc1ccc([N+](=O)[O-])cc1)NC(=O)c1cccc(Cl)c1 (stereo not drawn) | 1.9 | 1.1 | 44.3* | 90.5 | 397.4
Cc1cc(C)cc(NC(=O)C(=S)NCc2ccccc2)c1 | 42.8* | 16.9 | 3.5 | 106.7 | 323.0
Cc1ccc(CN2C(=O)CCC2C(=O)NCc2cccnc2)cc1 (stereo not drawn) | 18.3* | 10.8 | -1.7 | . | 101.9
COc1ccc(N2CCN(C(=O)c3ccc4ccccc4n3)CC2)cc1 | 16.1* | 1.1 | 2.4 | 103.1 | 380.0
O=C(/C=C/c1ccc([N+](=O)[O-])cc1)OCC(=O)N1CCCC1 | 9.6 | 14.6 | 2.7 | 77.3* | 402.0
O=C(NCc1ccccn1)c1ccc(NS(=O)(=O)c2cccc(Cl)c2)cc1 | 37.5* | 2.9 | -2.5 | 118.5 | 328.1
SMILES | LANA-H2A inh | Arrestin-AP2 inh | HDAC3 inhib | DSG3 Ab inh | T cell modulator
COc1ccc(C(C(=O)NC(C)(C)C)N(C(=O)CNC(=O)c2cccs2)c2cccnc2)cc1OC (stereo not drawn) | -1.5 | 7.0 | 4.2 | 97.7 | 261.9
Cc1ccc(-n2nc(C)c3onc(C)c3c2=O)cc1 | 27.7* | -8.2 | 2.2 | 108.6 | 342.4
COc1ccc(C(=O)N/N=C\c2coc3ccccc3c2=O)cc1 | 7.8 | 12.4 | 88.7* | 104.3 | 134.6
CCCCCCC1(C)NC(=S)N(c2ccccc2)N1 (stereo not drawn) | 12.7* | -7.8 | ? | 96.8 | 166.9
CCCCCC(O)(c1ccc(OCC)cc1)C(CN1CCOCC1)c1ccccc1 (stereo not drawn) | -1.9 | -20.0 | 25.8* | 99.9 | 167.9
N#C/C(=C(/O)CN1CCCCC1)c1nc(-c2ccc(Cl)cc2)cs1 | -0.2 | 0.4 | -0.4 | 103.4 | 179.3
CC(=O)Nc1ccccc1Nc1nc(NCCO)nc(N2CCCC2)n1 | -1.4 | 10.4 | 0.1 | 100.7 | 934.7
O=C(Nc1nc(-c2ccccc2)cs1)C1c2ccccc2Oc2ccccc21 | 46.1* | -1.3 | 2.2 | 98.9 | 503.7
CN(CC(=O)Nc1c(Cl)cccc1Cl)C(=O)c1ccc(NS(=O)(=O)c2ccc3[nH]c(=O)[nH]c3c2)cc1 | . | 5.9 | . | 96.5 | .
COc1ccc(CN2CNc3nc4ccccc4n3C2)cc1 | 22.1* | -1.2 | -0.1 | 107.8 | 639.5
CC(=O)Nc1ccc(C(=O)CSc2nccc(=O)[nH]2)cc1 | -1.2 | 6.2 | 61.7* | 101.2 | 110.9
O=S1(=O)CCN(C(CCO)c2cccc(C(F)(F)F)c2)CC1 (stereo not drawn) | + | 20.6 | -0.7 | . | .
O=C(COc1ccccc1Cl)Nc1ccc(N2CCN(C(=O)c3ccccc3)CC2)cc1 | -2.5 | 35.9 | -0.6 | 113.8 | 231.4
CC(C)[C@]1(c2ccc(Cl)cc2)ON(c2ccccc2C(F)(F)F)C1=O | 5.4 | . | 13.1 | . | 506.6
CC(Oc1ccc(Br)cc1)C(=O)Nc1cc(Cl)ccc1N1CCN(C)CC1 (stereo not drawn) | 1.2 | 2.3 | 2.9 | 87.5 | 346.1
O=C(c1ccc(-c2ccccc2)cc1)N1CCN(c2nc3ccccc3o2)CC1 | . | -2.9 | . | 68.8* | .
COc1cc(F)cc(-c2ccc3c(c2)c(C#Cc2ccsc2)c(-c2cc(OC)cc(OC)c2)n3C)c1 | 6.0 | 4.7 | -0.6 | 94.9 | 306.7
N#C/C(=C(/O)CN1CCN(c2ccccc2F)CC1)c1nc(-c2ccc(Cl)cc2)cs1 | -0.6 | -1.2 | -0.1 | 60.4* | 311.7
COc1ccc(CCNC(=O)c2cc(C)oc2C)cc1 | 14.1* | 1.8 | -5.5 | 122.4 | 341.9
CCN(C[C@H]1N[C@@](C)(C(=O)OC)[C@H]2C(=O)N(C)C(=O)[C@@H]12)C(=O)c1ccc(C(C)(C)C)cc1 | . | 36.1 | . | 109.4 | 167.5
COc1ccc(C(=O)N/N=C\c2coc3ccc(Cl)cc3c2=O)cc1 | 3.9 | 17.3 | . | 109.6 | 381.8
CCOC(=O)c1cc(-c2ccccc2)sc1NC(=O)CSc1nnc(N)s1 | + | -9.3 | 3.5 | 109.6 | 104.1
O=C(Nc1ccc(F)cc1)C1COc2ccccc2O1 (stereo not drawn) | -3.5 | -10.2 | 3.4 | 97.9 | 211.0
CCN(C(=O)C(C)N1C(=O)/C(=C/c2ccco2)SC1=S)C1CCS(=O)(=O)C1 (stereo not drawn) | 1.2 | 18.9 | 3.9 | 105.0 | 309.0
C[n+]1ccccc1/C=C1\Sc2ccccc2N1CCO | -11.5 | 17.6 | 6.3 | 104.8 | 206.7
